Data reported in ChEMBL document CHEMBL1212768, “Screening and quantification of the expression of antibiotic resistance genes in Acinetobacter baumannii with a microarray” (2010).
≈ marks a conversion by molar mass, not a printed value.

Experiments:
Format in all cases: functional
[1] = system: Acinetobacter baumannii; assay: Antibacterial activity against Acinetobacter baumannii BM4454 by antimicrobial susceptibility assay
Summary of the method: (§1)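 MICs measured by Etest on Mueller-Hinton agar. Disk diffusion on the same medium was used for susceptibility screening. Strains were grown at 37°C in brain heart infusion broth or agar. Mutants were picked from antibiotic gradient plates, taking colonies growing above the normal MIC. Those resistant to several drug classes by diffusion were kept.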

[2] = system: Acinetobacter baumannii; assay: Antibacterial activity against Acinetobacter baumannii CIP70-10 by antimicrobial susceptibility assay; summary of the method: as §1
[3] = system: Acinetobacter baumannii; assay: Antibacterial activity against multidrug-resistant Acinetobacter baumannii AYE by antimicrobial susceptibility assay; summary of the method: as §1
[4] = system: Acinetobacter baumannii; assay: Antibacterial activity against multidrug-resistant Acinetobacter baumannii BM4665 by antimicrobial susceptibility assay; summary of the method: as §1
[5] = system: Acinetobacter baumannii; assay: Antibacterial activity against multidrug-resistant Acinetobacter baumannii BM4668 by antimicrobial susceptibility assay; summary of the method: as §1
[6] = system: Acinetobacter baumannii; assay: Antibacterial activity against multidrug-resistant Acinetobacter baumannii BM4675 by antimicrobial susceptibility assay; summary of the method: as §1
[7] = system: Acinetobacter baumannii; assay: Antibacterial activity against multidrug-resistant Acinetobacter baumannii BM4676 by antimicrobial susceptibility assay; summary of the method: as §1
[8] = system: Acinetobacter baumannii; assay: Antibacterial activity against multidrug-resistant Acinetobacter baumannii BM4666 by antimicrobial susceptibility assay; summary of the method: as §1
[9] = system: Acinetobacter baumannii; assay: Antibacterial activity against Acinetobacter baumannii BM4587 by antimicrobial susceptibility assay; summary of the method: as §1
[10] = system: Acinetobacter baumannii; assay: Antibacterial activity against Acinetobacter baumannii BM4467 by antimicrobial susceptibility assay; summary of the method: as §1

| SMILES | MIC [1] [µg/mL] | MIC [2] [µg/mL] | MIC [3] [µg/mL] | MIC [4] [µg/mL] | MIC [5] [µg/mL] | MIC [6] [µg/mL] | MIC [7] [µg/mL] | MIC [8] [µg/mL] | MIC [9] [µg/mL] | MIC [10] [µg/mL] |
| --- | --- | --- | --- | --- | --- | --- | --- | --- | --- | --- |
| NCC[C@H](O)C(=O)N[C@@H]1C[C@H](N)[C@@H](O[C@H]2O[C@H](CN)[C@@H](O)[C@H](O)[C@H]2O)[C@H](O)[C@H]1O[C@H]1O[C@H](CO)[C@@H](O)[C@H](N)[C@H]1O [AMIKACIN] | 8 (≈ 13.7 µM) | 6 (≈ 10.2 µM) | 96 (≈ 164 µM) | 64 (≈ 109 µM) | 8 (≈ 13.7 µM) | 96 (≈ 164 µM) | > 256 | 6 (≈ 10.2 µM) | 4 (≈ 6.83 µM) | 4 (≈ 6.83 µM) |
| C[C@H]1[C@H](NC(=O)/C(=N\OC(C)(C)C(=O)O)c2csc(N)n2)C(=O)N1S(=O)(=O)O [AZTREONAM] | 16 (≈ 36.7 µM) | 48 (≈ 110 µM) | > 256 | 6 (≈ 13.8 µM) | 48 (≈ 110 µM) | 32 (≈ 73.5 µM) | 32 (≈ 73.5 µM) | 32 (≈ 73.5 µM) | 12 (≈ 27.6 µM) | 32 (≈ 73.5 µM) |
| CO/N=C(\C(=O)N[C@@H]1C(=O)N2C(C(=O)[O-])=C(C[N+]3(C)CCCC3)CS[C@H]12)c1csc(N)n1 [CEFEPIME] | 3 (≈ 6.24 µM) | 1.5 (≈ 3.12 µM) | > 256 | 8 (≈ 16.6 µM) | 3 (≈ 6.24 µM) | 8 (≈ 16.6 µM) | 32 (≈ 66.6 µM) | 2 (≈ 4.16 µM) | 0.75 (≈ 1.56 µM) | 1.5 (≈ 3.12 µM) |
| CO/N=C(\C(=O)N[C@@H]1C(=O)N2C(C(=O)O)=C(COC(C)=O)CS[C@H]12)c1csc(N)n1 [CEFOTAXIME] | 4 (≈ 8.78 µM) | 12 (≈ 26.3 µM) | > 256 | 4 (≈ 8.78 µM) | 8 (≈ 17.6 µM) | > 256 | 32 (≈ 70.3 µM) | 6 (≈ 13.2 µM) | 3 (≈ 6.59 µM) | 4 (≈ 8.78 µM) |
| CC(C)(O/N=C(\C(=O)N[C@@H]1C(=O)N2C(C(=O)[O-])=C(C[n+]3ccccc3)CS[C@H]12)c1csc(N)n1)C(=O)O [CEFTAZIDIME] | 6 (≈ 11 µM) | 6 (≈ 11 µM) | > 256 | 3 (≈ 5.49 µM) | 16 (≈ 29.3 µM) | > 256 | > 256 | 12 (≈ 22 µM) | 4 (≈ 7.32 µM) | 8 (≈ 14.6 µM) |
| O=C(N[C@H](CO)[C@H](O)c1ccc([N+](=O)[O-])cc1)C(Cl)Cl [CHLORAMPHENICOL] | > 256 | 48 (≈ 149 µM) | > 256 | > 256 | > 256 | > 256 | 128 (≈ 396 µM) | > 256 | 96 (≈ 297 µM) | 96 (≈ 297 µM) |
| O=C(O)c1cn(C2CC2)c2cc(N3CCNCC3)c(F)cc2c1=O [CIPROFLOXACIN] | > 32 | 0.125 (≈ 0.377 µM) | > 32 | 0.5 (≈ 1.51 µM) | 0.38 (≈ 1.15 µM) | > 32 | 24 (≈ 72.4 µM) | 0.38 (≈ 1.15 µM) | 0.094 (≈ 0.284 µM) | 0.125 (≈ 0.377 µM) |
| C[C@@H](O)[C@H]1C(=O)N2C(C(=O)O)=C(SCCNC=N)C[C@H]12 [IMIPENEM ANHYDROUS] | 0.25 (≈ 0.835 µM) | 0.25 (≈ 0.835 µM) | 1 (≈ 3.34 µM) | 0.5 (≈ 1.67 µM) | 0.25 (≈ 0.835 µM) | 2 (≈ 6.68 µM) | > 32 | 0.19 (≈ 0.635 µM) | 0.19 (≈ 0.635 µM) | 0.25 (≈ 0.835 µM) |
